Screening results from PubChem.
ERAP1 inh: human ERAP1 aminopeptidase inhibitors, primary screen, biochemical, single point, plate reader; Endoplasmic reticulum aminopeptidase 1 (Homo sapiens), Q9NZ08; recombinant ERAP1, Leu-AMC fluorescence, 60 min; inhibition, % at 10.7 µM; actives 0.15% (n = 340,000); AID 652197, 2013;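 active = mean replicate inhibition of at least 30%, or all replicates individually reaching that 30% level; inactive = mean below 30% and not every replicate reaching it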
Wnt act: Wnt/beta-catenin pathway activators, primary screen, cell-based, plate reader, single point. Wnt/beta-catenin reporter cell assay, activator. activation, % at 9.35 µM. actives 1.2% (n = 300,000). AID 743398, 2014; in the data active = activation above about 30%, passing the limit was not always enough; inconclusive = no clear call, values can overlap the other calls
esBAF inh: Bmi1 luciferase reporter increase in mESCs, primary screen, esBAF inhibitor project, mouse ES cells, Bmi1 luciferase knock-in, single point. actives 2% (n = 350,000). AID 602393, 2012. 24 h; 100% = twice the neutral-well signal. reporter increase, % at 12.5 µM; in the data active = activation above about 40%; inconclusive = no clear call, values can overlap the other calls;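 also: a rise in the Bmi1 reporter signal indicates esBAF inhibition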
MITF act: activators of MITF-driven TRPM1 promoter reporter, primary screen, cell-based, SK-MEL-5, luciferase, single point; AID 588334, 2011; activation, % at 12.5 µM; actives 0.75% (n = 300,000); SK-MEL-5 TRPM1-promoter luciferase, 24 h; % of positive control, neutral wells = 0;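 active = mean activation of at least 80% with every replicate also reaching 80%; inconclusive = mean reaches 80% but some replicate falls short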
Cneo AK release: Cryptococcus neoformans cell lysis inducers, primary screen, AK release luminescence, single concentration; actives 0.2% (n = 360,000); lysis activity, % at 15 µM; C. neoformans lysis, adenylate kinase release luminescence, 4 h; normalised: neutral wells 0, clomiphene wells 100;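 active = mean lysis activity across replicates of at least 80%, whatever share of replicates individually reach that level; inactive = mean lysis activity below 80%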
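Assay system: C. neoformans cells. Amount: yeast cell density of 5 × 10^6 cells/mL. Technique: AK luminescence. Buffer or medium: YPD. Times: static 4 h at 37 °C with compound, 1 h detection. Dosing: single-point compound dose. Read-out: lysis from increased AK signal.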
Env fusion inh: inhibitors of HIV-1 Env-driven cell-cell fusion, primary screen, HeLa-JRFL effector, CEM21 target cells, luciferase. actives 1.1% (n = 360,000). AID 651610, 2012. inhibition, % at 12.3 µM;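 active = mean replicate inhibition score of at least 50 and every replicate individually at or above 50; inconclusive = only one of the two criteria met; inactive = mean below 50 and not all replicates reaching 50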
Numbers stand for hits; . = inactive; ? = inconclusive; / = no result given. The list is not random: actives were taken first. Their share in the collection is about 3.5%.

SMILES	ERAP1 inh	Wnt act	esBAF inh	MITF act	Cneo AK release	Env fusion inh
CC(=NNc1ccc([N+](=O)[O-])cn1)c1ccc(N)cc1	.	.	97.3	.	.	/
CO[C@H]1CN(C)C(=O)c2cc(NC(C)=O)ccc2OC[C@@H](C)N(C(=O)c2cccnc2)C[C@@H]1C	.	/	.	/	.	.
CN(CC(=O)Nc1ccc(OC(F)(F)F)cc1)C(=O)Cc1c(Cl)cccc1Cl	.	.	.	.	.	.
O=C(NCCOc1ccc(Cl)cc1)c1ccc2c(c1)OCCO2	.	.	.	98	.	/
COc1ccc2nc(N3CCN(C(=O)C4COc5ccccc5O4)CC3)sc2c1 (stereo unspecified)	.	.	/	100	.	.
COCC(=O)Nc1nnc(-c2ccc(C(C)(C)C)cc2)s1	/	.	.	91	.	.
O=c1[nH]c(-c2ccccc2)nc2sc(-c3ccccc3)cc12	.	.	/	.	/	.
CCOc1ccc(N=C2Sc3nc4ccc(C)cc4cc3CN2CCOC)cc1	/	.	54.1	.	/	.
CC(=O)OC(C(=O)Nc1nccs1)c1ccccc1 (stereo unspecified)	.	.	.	/	.	.
COc1ccc(NC(=O)N(C)C[C@H]2Oc3ncc(C#CCC(C)C)cc3C(=O)N([C@@H](C)CO)C[C@@H]2C)cc1	.	/	.	/	.	.
O=C(COC(=O)CCC(=O)c1cccs1)NCc1ccc(Cl)cc1	.	.	.	.	.	.
Cc1ccc(NC(=O)/C(C#N)=C/c2ccc(C)s2)c(C)c1	/	/	42	.	.	/
C[C@@H]1CCCCO[C@H](CN(C)S(=O)(=O)c2cccs2)[C@@H](C)CN([C@@H](C)CO)C(=O)c2cc(NC(=O)CCC(F)(F)F)ccc2O1	.	/	.	/	94	.
CN1C[C@@H](O)COC[C@@H]2O[C@H](CC(=O)N3CCN(c4ccccc4)CC3)CC[C@H]21	.	/	.	/	.	.
c1ccc(COc2ccc(-c3cc4nc(NCCOc5ccccc5)ccn4n3)cc2)cc1	.	.	.	/	.	43
COc1ccc(N2C(=O)c3ccccc3C2O)cc1 (stereo unspecified)	.	44	.	.	.	.
CN(C)C(=O)C[C@@H]1C[C@@H]2c3cc(NC(=O)Nc4ccccc4)ccc3O[C@@H]2[C@H](CO)O1	/	/	.	/	.	.
CN(c1ccc(C(=O)N2CCOCC2)cc1[N+](=O)[O-])C1CCCCC1	/	/	57.5	.	.	.
C[C@@H]1CN([C@@H](C)CO)S(=O)(=O)c2ccc(C#C[C@@H](C)O)cc2O[C@H]1CN(C)C(=O)C1CC1	.	/	.	/	.	.
Cc1cc(C)cc(NC(=O)c2sc3nc(C)cc(C)c3c2N)c1	.	.	69.6	.	.	.
O=C(c1cc(-c2ccc(Cl)c(Cl)c2)on1)N1CCOCC1	.	.	42.0	89.8	.	.
CN1C(=O)c2cc(NC(=O)c3cc(F)cc(F)c3)ccc2OC[C@@H]2O[C@@H](CC(=O)O)CC[C@@H]21	.	/	.	/	.	.
CCOc1ccc(NC(=O)Cc2cccc3ccccc23)c([N+](=O)[O-])c1	.	.	/	.	/	.
Cc1ccn2c(Nc3ccccc3C)c(-c3ccccn3)nc2c1	.	.	.	.	.	.
COc1ccc(-c2cc3nc(C)cc(C)n3n2)cc1	/	.	.	.	.	.
Oc1nc(Nc2ccccc2)sc1/C=C1\C=Nc2ccccc21	.	.	61	88	.	.
Cc1cccc(-c2noc(C3CCCCC3)n2)c1	/	/	63	.	.	.
Nc1ccc2ccccc2c1[N+](=O)[O-]	.	.	.	.	/	.
CC(C)(C)c1ccc(-c2nnc(NC(=O)c3ccccc3)s2)cc1	/	/	49	.	.	/
